Compound activity as filed in PubChem.
The list is not random: actives were taken first. Their share in the collection is about 2.2%.
MEX-5 binding: C. elegans MEX-5 TCR-2 RNA binding activity; AID 1832; 300,000 tested, 0.38% active; MEX-5/FITC-TCR2 RNA binding, fluorescence polarization; stronger effect = lower value; activity score (negative = inhibition of binding), % at 10 µM;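 active means inhibition past about -25% in most replicates, and total fluorescence under double the plate's negative control median, limit read from the data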;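 further: 0% = DMSO and -100% = 5 µM competing unlabeled TCR2 RNA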
BCLXL inh: blocks human Bcl-xL binding to Bim BH3 peptide; Q07817; GST-Bcl-xL / FITC-Bim BH3 peptide fluorescence polarization; inhibition, % at 10.9 µM; 320,000 tested, 0.7% active; AID 2129;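 active means inhibition above the mean of all tested compounds plus 3 SD, cutoff set per campaign, cut at about 30% in these data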;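 further: 0% = DMSO wells and 100% = unlabeled Bim-BH3 peptide competitor; inhibitors lower millipolarization by displacing the labeled peptide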
VIM-2 inhibitor: inhibitors of Pseudomonas aeruginosa VIM-2 metallo-beta-lactamase | purified VIM-2, nitrocefin hydrolysis, epi-absorbance fluorescence | inhibition, % at 5.6 µM | 290,000 tested, 0.89% active;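 active means inhibition above the mean of all tested compounds plus 3 SD, cutoff set per screening run, cut at about 7.5% in these data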;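 further: red hydrolysis product quenches plate fluorescence so inhibitors raise well fluorescence; 0% = enzyme with DMSO and 100% = DMSO without enzyme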
EBV gp42 block: blocks Epstein-Barr virus glycoprotein 42 binding; Q1HVG2; Fluorescence polarization binding assay, mP read-out; inhibition, % (tested at 21.74 µM); 220,000 tested, 0.42% active; AID 1085; in the data active means inhibition above about 50%
Target sequence (Q1HVG2 whole entry, looked up): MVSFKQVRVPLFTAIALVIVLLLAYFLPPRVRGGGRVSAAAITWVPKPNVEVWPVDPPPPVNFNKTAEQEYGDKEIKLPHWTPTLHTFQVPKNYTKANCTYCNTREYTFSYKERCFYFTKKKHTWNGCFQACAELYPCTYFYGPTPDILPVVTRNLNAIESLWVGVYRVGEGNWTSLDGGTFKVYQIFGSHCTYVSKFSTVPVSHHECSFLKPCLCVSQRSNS
GLD-1 RNA inh: GLD-1-TGE RNA interaction inhibition (C. elegans); AID 2280; inhibition, % at 5.96 µM; purified GLD-1 + fluorescein TGE RNA, fluorescence polarization; 320,000 tested, 0.44% active; Q17339;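 active means percent inhibition above a per-plate cutoff, the plate mean of test compounds plus 3 SD, cut at about 30% in these data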;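 further: 0% = DMSO wells with GLD-1 and probe and 100% = wells lacking GLD-1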
Target sequence (Q17339 whole entry, looked up): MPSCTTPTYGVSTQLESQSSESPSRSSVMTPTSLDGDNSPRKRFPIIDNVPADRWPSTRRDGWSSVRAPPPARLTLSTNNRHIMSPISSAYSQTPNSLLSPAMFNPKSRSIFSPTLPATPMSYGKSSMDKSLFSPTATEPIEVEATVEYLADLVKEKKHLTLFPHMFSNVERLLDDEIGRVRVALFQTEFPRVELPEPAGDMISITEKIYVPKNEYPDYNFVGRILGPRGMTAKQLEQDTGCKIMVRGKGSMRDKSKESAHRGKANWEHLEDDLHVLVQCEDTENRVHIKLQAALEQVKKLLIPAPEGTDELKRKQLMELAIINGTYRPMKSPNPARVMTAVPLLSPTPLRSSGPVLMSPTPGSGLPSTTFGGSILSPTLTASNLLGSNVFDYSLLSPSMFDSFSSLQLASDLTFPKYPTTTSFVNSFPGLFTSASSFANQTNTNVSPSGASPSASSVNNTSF
IMP-1 inhibitor: inhibitors of Pseudomonas aeruginosa IMP-1 metallo-beta-lactamase; purified IMP-1, nitrocefin hydrolysis, epi-absorbance fluorescence; inhibition, % at 5.6 µM; 290,000 tested, 0.45% active; AID 1556;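 active means inhibition above the mean plus 3 SD of all compounds in the same screening run, cut at about 4.5% in these data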;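 further: 0% = IMP-1 with DMSO and 100% = DMSO wells lacking enzyme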
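Assay system: purified recombinant IMP-1 beta-lactamase. Input: IMP-1 0.2 nM before substrate addition. Buffer or medium: Zinc- and detergent-supplemented HEPES buffer, pH 7.1. Schedule: 25 °C, 15 min preincubation, 25 min reaction. Signal: Epi-absorbance fluorescence, 480 nm excitation, 530 nm emission. Evaluation: percent inhibition from optical density relative to buffer-blank wells.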
The depositor's hits bear a star.

Results for COc1ccc(CN2C(=O)C(Cc3ccccc3)Nc3ncnc(N4CCc5ccccc5C4)c32)cc1 (stereo not drawn) ?
MEX-5 binding: 3.4; BCLXL inh: 6.6; GLD-1 RNA inh: 6.2

How did N#C/C(=C\C=C\c1ccccc1[N+](=O)[O-])C(=O)NCc1ccccc1 do in these assays?
MEX-5 binding: 0.8; BCLXL inh: 9.9; VIM-2 inhibitor: -4.5; GLD-1 RNA inh: 8.2; IMP-1 inhibitor: -2.5

What do the screens show for `CC1(C)CCc2cc(S(=O)(=O)N3CCN(S(=O)(=O)c4c(F)cccc4F)CC3)ccc2O1`?
GLD-1 RNA inh: 5.8

What do the screens show for `COc1cccc(CN(C)C(=O)c2cc(S(=O)(=O)N3CCCC3)ccc2C)c1OC`?
GLD-1 RNA inh: -2.2

What do the screens show for `CCCCCCCC(=O)C(C)C(=O)N(C)[C@H](Cc1ccc(OC)cc1)C(=O)N(C)[C@H](C(N)=O)C(C)C` (stereo partly drawn)?
GLD-1 RNA inh: 2.6

Results for Oc1ccc(CN2CCN(Cc3ccccc3)CC2)c2cccnc12 ?
MEX-5 binding: -6.0; BCLXL inh: 6.7; VIM-2 inhibitor: -1.4; EBV gp42 block: 0.7; GLD-1 RNA inh: -3.7; IMP-1 inhibitor: -1.6

What do the screens show for `CC(=NC1CCCC1)c1c(C)[nH]n(-c2nc3ccccc3s2)c1=O`?
MEX-5 binding: -43.1*; BCLXL inh: -25.0; VIM-2 inhibitor: -2.8; EBV gp42 block: -58.9; GLD-1 RNA inh: -44.2; IMP-1 inhibitor: -1.1

How did Oc1cccc2cc3cccc(O)c3c(O)c12 do in these assays?
MEX-5 binding: -2.4; BCLXL inh: 43.1*; VIM-2 inhibitor: 3.0; EBV gp42 block: 14.6; GLD-1 RNA inh: 25.2; IMP-1 inhibitor: 0.8

Results for O=C(O)c1cc([N+](=O)[O-])ccc1NCc1ccccn1 ?
BCLXL inh: 30.6*; GLD-1 RNA inh: 16.2

What do the screens show for `COc1cc(C=C(c2nc3ccccc3s2)c2nc3ccccc3s2)ccc1O`?
MEX-5 binding: -1.7; BCLXL inh: 41.5*; VIM-2 inhibitor: -2.1; EBV gp42 block: -24.2; GLD-1 RNA inh: -6.6; IMP-1 inhibitor: -2.9

Results for CC(CS(=O)(=O)c1ccc2c(c1)NC(=O)CS2)C(=O)NCc1ccccc1Cl (stereo not drawn) ?
MEX-5 binding: -7.7; BCLXL inh: 11.9; VIM-2 inhibitor: -2.9; GLD-1 RNA inh: 1.8; IMP-1 inhibitor: 9.2*

Results for COc1ccc(NC(=O)CCNS(=O)(=O)c2cc(Br)cnc2N)c(OC)c1 ?
MEX-5 binding: 1.6; BCLXL inh: 0.1; VIM-2 inhibitor: -3.2; GLD-1 RNA inh: 1.4; IMP-1 inhibitor: -0.7

Results for N=c1c(S(=O)(=O)c2ccc(Cl)cc2)cc2c(=O)n3ccccc3nc2n1CCc1ccccc1 ?
MEX-5 binding: -63.0*; BCLXL inh: 2.0; VIM-2 inhibitor: -1.4; GLD-1 RNA inh: -2.4; IMP-1 inhibitor: 0.2

How did Cc1ccccc1N1CCN(C2CCCN(C(=O)CCC(F)(F)F)C2)CC1 (stereo not drawn) do in these assays?
MEX-5 binding: 1.1; BCLXL inh: 6.8; VIM-2 inhibitor: -1.8; GLD-1 RNA inh: 0.8; IMP-1 inhibitor: -1.9

Results for CCOC(=O)c1sc2nc(C)nc(NCc3ccc(F)cc3)c2c1C ?
MEX-5 binding: 4.3; BCLXL inh: -5.5; VIM-2 inhibitor: 1.4; GLD-1 RNA inh: -11.5; IMP-1 inhibitor: -1.8

Results for NC(=O)c1sc(=S)n2c1[nH]c(=O)c1sccc12 ?
MEX-5 binding: -1.3; BCLXL inh: 10.8; VIM-2 inhibitor: 8.2*; EBV gp42 block: 3.2; GLD-1 RNA inh: 1.6; IMP-1 inhibitor: -1.4

What do the screens show for `COc1ccc(OC)c(C2C3CN(C(C)C)CC=C3C(C#N)=C(N)C2(C#N)C#N)c1` (stereo not drawn)?
MEX-5 binding: -38.3*; BCLXL inh: 87.2*; VIM-2 inhibitor: -1.4; EBV gp42 block: 49.4; GLD-1 RNA inh: 52.1*; IMP-1 inhibitor: -1.9

What do the screens show for `Clc1ccc2[nH]c(-c3ccccc3)cc2c1`?
MEX-5 binding: -1.1; BCLXL inh: active; VIM-2 inhibitor: -0.8; EBV gp42 block: 7.3; GLD-1 RNA inh: 3.9; IMP-1 inhibitor: -1.3

What do the screens show for `COC(=O)c1cc(C)sc1NC(=O)c1ccco1`?
MEX-5 binding: 0.4; BCLXL inh: 8.2; VIM-2 inhibitor: 8.1*; GLD-1 RNA inh: -0.3; IMP-1 inhibitor: 0.3

Results for OCCNc1c2ccccc2nc2c(F)c(F)c(F)c(F)c12 ?
MEX-5 binding: -4.0; BCLXL inh: 30.3*; VIM-2 inhibitor: 1.2; EBV gp42 block: 28.8; GLD-1 RNA inh: 16.1; IMP-1 inhibitor: -0.6

How did Cc1cccc(N2C(=O)C(O)=C(C(=O)c3cccs3)C2c2ccc(F)cc2)n1 (stereo not drawn) do in these assays?
MEX-5 binding: -0.2; BCLXL inh: 7.3; VIM-2 inhibitor: 1.3; EBV gp42 block: -20.2; GLD-1 RNA inh: 0.1; IMP-1 inhibitor: -2.8

Results for Cc1ccc2nc(C)cc(N/N=C/c3ccccc3O)c2c1 ?
MEX-5 binding: 3.3; BCLXL inh: 3.1; VIM-2 inhibitor: -4.9; GLD-1 RNA inh: 5.1; IMP-1 inhibitor: -4.5

How did CCOC(=O)CNc1nc(OCC#N)nc(N2CCOCC2)n1 do in these assays?
MEX-5 binding: 0.4; BCLXL inh: -1.9; VIM-2 inhibitor: -1.6; EBV gp42 block: -19.0; GLD-1 RNA inh: 2.9; IMP-1 inhibitor: 20.0*

What do the screens show for `COc1cc(-c2ccc3c(=O)c4ccccc4n(C)c3c2)cc(OC)c1OC`?
MEX-5 binding: 0.1; BCLXL inh: 6.3; VIM-2 inhibitor: 11.7*; GLD-1 RNA inh: 0.2; IMP-1 inhibitor: -0.7

How did Cc1ccc(-n2nc3c(=O)n(CC(=O)NCCc4ccc(Cl)cc4)nc(C)c3c2C)cc1 do in these assays?
BCLXL inh: -1.8; VIM-2 inhibitor: -2.1; GLD-1 RNA inh: 7.2; IMP-1 inhibitor: 18.1*

Results for COc1cc(/C=C2\C(=O)NN(c3ccc(C)cc3)C2=O)cc([N+](=O)[O-])c1O ?
MEX-5 binding: -15.3; BCLXL inh: 9.7; VIM-2 inhibitor: 0.2; EBV gp42 block: 2.7; GLD-1 RNA inh: -3.8; IMP-1 inhibitor: -1.6

What do the screens show for `Cn1c2ccccc2c(=O)c2cc(C#Cc3ccsc3)ccc21`?
MEX-5 binding: -0.6; BCLXL inh: 1.2; VIM-2 inhibitor: -0.8; GLD-1 RNA inh: 2.2; IMP-1 inhibitor: -2.2

How did C(=N\Nc1nc2ccccc2[nH]1)/c1ccc2ncccc2c1 do in these assays?
MEX-5 binding: -3.0; BCLXL inh: -0.4; VIM-2 inhibitor: -3.9; EBV gp42 block: -7.2; GLD-1 RNA inh: -7.6; IMP-1 inhibitor: -3.5

What do the screens show for `CC(C)(C)C1CC=C2C(C#N)=C(N)C(C#N)(C#N)C(c3cccs3)C2C1` (stereo not drawn)?
MEX-5 binding: -41.2*; BCLXL inh: 60.5*; VIM-2 inhibitor: -1.5; GLD-1 RNA inh: 61.9*; IMP-1 inhibitor: 2.2
